Key:
PPARγ = biological target: T1, PPARγ (Homo sapiens, UniProt P37231); assay: PPARγ luciferase transactivation assay; type: cell-based
T1 sequence (P37231 238-503 limits assumed): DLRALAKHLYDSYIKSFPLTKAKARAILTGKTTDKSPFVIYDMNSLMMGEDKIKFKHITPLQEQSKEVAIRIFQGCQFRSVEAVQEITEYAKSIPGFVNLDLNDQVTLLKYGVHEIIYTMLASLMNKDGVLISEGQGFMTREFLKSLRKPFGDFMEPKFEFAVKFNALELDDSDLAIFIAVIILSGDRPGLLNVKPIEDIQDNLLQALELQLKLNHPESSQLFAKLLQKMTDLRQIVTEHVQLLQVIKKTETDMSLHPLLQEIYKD

K562‐resistant cells = assay: Induction of cell death by PI FACS analyses, without or with imatinib; type: cell-based; conditions: for cell death rate, compound in combination with imatinib: 10 μM compound + 1 μM imatinib
COS‐7 cells = assay: Modified MTT assay; type: cell-based, monkey; conditions: non-malignant COS-7 cells
Summary of the method: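 COS-7 cells seeded 2×10³ per well in triplicate, then 24 h in humidified 5% CO2/95% air at 37 °C before dosing. Test compound added at 20 μM alongside a DMSO vehicle control (DMSO ≤0.1% final) and incubated 72 h. Metabolic activity read by the EZ4U modified MTT (formazan) assay and expressed relative to vehicle control set at 100%. Mean + SD, ≥3 independent experiments, three replicates each.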

| SMILES | cell death rate, compound in combination with imatinib (K562‐resistant cells; 72 h) [%] | EC50 (PPARγ) [µM] | also measured |
| --- | --- | --- | --- |
| CCCc1nc2ccccc2n1Cc1ccc(-c2ccccc2C(=O)OC)cc1 [2 b, Methyl 4′‐((2‐propyl‐1H‐benzo[d]imidazol‐1‐yl)methyl)‐[1,1′‐biphenyl]‐2‐carboxylate] | 80 | – | PPARγ activation at 20 μM (PPARγ; compound at 20 μM, relative to pioglitazone 10 μM = 100 %): about 36%; cell death rate, compound alone (K562‐resistant cells; 10 μM compound, 72 h, without imatinib): 21%; cytotoxicity per se (in words) (COS‐7 cells): did not exert cytotoxicity per se |
| O=C(O)c1ccccc1-c1ccc(Cn2c3ccccc3c3ccccc32)cc1 [3 a, 4′‐((9H‐Carbazol‐9‐yl)methyl)‐[1,1′‐biphenyl]‐2‐carboxylic acid] | – | 10.4 ± 3.9 | – |
| CCCc1nc2ccccc2n1Cc1ccc(-c2ccccc2C(=O)O)cc1 [3 b, 4′‐((2‐Propyl‐1H‐benzo[d]imidazol‐1‐yl)methyl)‐[1,1′‐biphenyl]‐2‐carboxylic acid] | 31 | 6.98 ± 1.06 | – |
| CCc1c(C)n(Cc2ccc(-c3ccccc3C(=O)O)cc2)c2ccccc12 [3 c, 4′‐((3‐Ethyl‐2‐methyl‐1H‐indol‐1‐yl)methyl)‐[1,1′‐biphenyl]‐2‐carboxylic acid] | – | 6.86 ± 1.58 | – |
| CCCc1nc2cc(Br)ccc2n1Cc1ccc(-c2ccccc2C(=O)OC)cc1 [5 b, Methyl 4′‐((5‐bromo‐2‐propyl‐1H‐benzo[d]imidazol‐1‐yl)methyl)‐[1,1′‐biphenyl]‐2‐carboxylate] | 31 | – | – |
| O=C(O)c1ccccc1-c1ccc(Cn2c3ccccc3c3cc(Br)ccc32)cc1 [6 a, 4′‐((3‐Bromo‐9H‐carbazol‐9‐yl)methyl)‐[1,1′‐biphenyl]‐2‐carboxylic acid] | – | 5.68 ± 1.07 | – |
| CCc1c(C)n(Cc2ccc(-c3ccccc3C(=O)O)cc2)c2ccc(Br)cc12 [6 c, 4′‐((5‐Bromo‐3‐ethyl‐2‐methyl‐1H‐indol‐1‐yl)methyl)‐[1,1′‐biphenyl]‐2‐carboxylic acid] | – | 9.52 ± 0.74 | – |
| CCCc1nc2ccc(Br)cc2n1Cc1ccc(-c2ccccc2C(=O)OC)cc1 [6‐Br‐CO2CH3, methyl 4′‐((6‐bromo‐2‐propyl‐1H‐benzo[d]imidazol‐1‐yl)methyl)‐[1,1′‐biphenyl]‐2‐carboxylate] | 63 | – | – |
| Cc1ccc(NC(=O)c2ccc(CN3CCN(C)CC3)cc2)cc1Nc1nccc(-c2cccnc2)n1 [imatinib, reference compound] | – | – | cell death, imatinib alone (K562‐resistant cells; 1 μM imatinib, K562-resistant (KD225) cells): 10–20% |
| CCCc1nc2c(C)cc(-c3nc4ccccc4n3C)cc2n1Cc1ccc(-c2ccccc2C(=O)O)cc1 [telmisartan, reference compound] | – | 4.78 ± 0.79 | – |
